Source: PubChem BioAssay (several laboratories)
TWEAK Fn14 block = blocks TWEAK-Fn14 interaction in a reporter cell assay | inhibition, % at 10 µM | TWEAK-stimulated Fn14 reporter cells, luciferase luminescence, 8 h | 360,000 tested, 2% active; in the data active = inhibition above about 50%
CaV13 ICDI inh = Primary screen for inhibitors of IQ motif and Ca2+-dependent inactivation inhibitor domain binding in CACNA1D, Förster resonance energy transfer in living cells, …. HEK cells, CFP/YFP FRET ICDI-IQ, plate reader, 10 min; percent FRET-ratio fall versus neutral wells. inhibition, % at 12.3 µM. 340,000 tested, 0.098% active. AID 743397;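 active = mean replicate inhibition of at least 30% and at least 1% of replicates passing that level; inconclusive = only one of the two criteria is met; inactive = neither criterion is met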;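 note: 0% = median of the neutral control wells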
TROY signal inh = TROY signaling inhibition; inhibition, % at 10 µM; Q293 LMP1-TROYcd NF-kB luciferase reporter, 4 h; 360,000 tested, 0.98% active; AID 1347056;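 active = compounds whose plate-normalised and pattern-corrected inhibition of the luciferase reporter signal at the single screening dose is 50% or more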
LGR2 inh = blocks bursicon-induced cAMP signaling via Drosophila LGR2; HEK293 LGR2, CRE-luciferase, bursicon-stimulated, 4 h; inhibition, % at 9.99 µM; 380,000 tested, 0.35% active; AID 720647;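 active = drop in luminescence signal, shown as inhibition above about 50% in the replicate tests, limit read from the data, passing the limit was not always enough; inconclusive = probably only some replicates passing the limit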;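 note: agonist challenge used bursicon conditioned medium at about half maximal strength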
Xi reactivation = activators of X-chromosome reactivation in mouse fibroblasts. activation, % at 7.58 µM. 360,000 tested, 0.055% active. XiGFP mouse fibroblasts, % GFP-positive cells imaging, 3 d; cells co-treated with 5-aza-dC sensitizer; scaled so ellipticine positive control = 100%;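 active = mean normalized replicate activation at least 10% and every replicate at or above 10%; inconclusive = only one of the two criteria met; inactive = mean below 10% and not all replicates reach 10%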;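 note: 0% = median of on-plate neutral control wells and 100% = ellipticine 6 µM median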
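System: 68-5-11 XiGFP fibroblast line; Timing: 3 days compound exposure; Compound dosing: one concentration, pinned; Benchmarks: positive control ellipticine, 6 µM final; Buffer or medium: DMEM containing 5-aza-dC.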
Numbers without * were called inactive; ? = inconclusive; · = no result shown. Hits are enriched below; roughly 2% of the tested compounds scored in any of these assays.

SMILES | TWEAK Fn14 block | CaV13 ICDI inh | TROY signal inh | LGR2 inh | Xi reactivation
COc1ccc(CN(C)C(=O)c2cc(S(=O)(=O)Nc3ccccc3F)ccc2C)c(OC)c1 | 53* | -11 | -19 | 3 | 0
Clc1cccc(Cc2c(-c3ccco3)nc3c4ccccc4ccn23)c1 | 69* | -3 | 0 | 12 | 0
CCCNC(=O)C[C@@H]1CC[C@H]2[C@H](COc3ccc(NC(=O)c4cccc(F)c4)cc3C(=O)N2C)O1 | · | · | · | 2 | 0
COc1cccc(CN2[C@H](CO)[C@@H]3c4ccccc4N(C(=O)c4cccnc4)C[C@@H]32)c1 | · | · | · | -14 | 0
C[C@@H]1CN([C@H](C)CO)C(=O)c2cc(NC(=O)Nc3ccccc3)ccc2O[C@H]1CN(C)Cc1ccc(Oc2ccccc2)cc1 | · | · | · | 2 | 0
O=C(NOCc1ccccc1)c1ccc(Cl)cc1Cl | 82* | -6 | 42 | 82* | 0
CN1CCN(C(=O)[C@@H]2[C@@H](CO)[C@@H]3Cn4c(ccc(-c5cncnc5)c4=O)[C@@H]3N2CC2CCCC2)CC1 | · | · | · | -11 | 1
CCCc1ccc(-c2ccc(F)c(N)c2)nc1 | 89* | · | 63* | 79* | ·
Cc1noc(C)c1S(=O)(=O)Nc1ccc2c(c1)C(=O)N([C@@H](C)CO)C[C@H](C)[C@@H](CN(C)S(=O)(=O)c1c(C)noc1C)OCCCC[C@H](C)O2 | · | · | · | 13 | 0
Cc1ccc(CSc2nnc(SCC(=O)N/N=C/c3ccc(C(=O)O)cc3)s2)cc1 | 69* | 9 | 15 | 67* | 0
COc1ccc(-c2ccc(C3[C@H]4CNC[C@@H]3N4C(=O)Nc3ccc(C(F)(F)F)cc3)cc2)cc1 (some centres not stated) | · | · | · | -12 | 0
C(=C\c1nc2ccccc2[nH]1)/c1ccccc1 | 75* | -4 | 34 | · | ·
Cc1ccc(-c2cc3c(N=O)c4ccccc4c-3n[nH]2)cc1 | 103* | 1 | 88* | 95* | 0
CCNC(=O)[C@H]1[C@H](CO)[C@H]2Cn3c(ccc(-c4ccccc4F)c3=O)[C@@H]1N2C(=O)CC | · | · | · | 2 | 0
C#CC1(O)CCC2C3CCC4=Cc5oncc5CC4(C)C3CCC21C (configuration not stated) | -33 | -7 | 31 | 13 | 0
COc1ccc2c3c([nH]c2c1)[C@H](CO)N(CC1CC1)CC31CCN(C(=O)c2ccc(F)cc2)CC1 | · | · | · | 8 | 0
C[C@@H]1CN([C@H](C)CO)C(=O)Cc2cc(NC(=O)CCC(F)(F)F)ccc2O[C@H]1CN(C)C(=O)Nc1cccc2ccccc12 | · | · | · | 0 | 0
O=[N+]([O-])c1ccc(/C=N/NC(=S)Nc2ccc(Cl)cc2Cl)s1 | 4 | -3 | 47 | -7 | 13*
COc1ccc(-c2nc(NC(=O)c3[nH]c(C)c(C(C)=O)c3C)sc2C)cc1 | -9 | -2 | -7 | 22 | 0
O=C(OC(c1ccccc1)c1nccc2ccccc12)c1ccccc1 (configuration not stated) | 98* | -7 | 87* | ? | 0
O=C(c1ccccc1)N1CCN(c2ncnc3c2cnn3-c2ccccc2)CC1 | 15 | -2 | -25 | · | ·
S=C(NCCc1ccccc1)Nc1cccc2cnccc12 | 40 | 3 | 36 | -2 | 0
Cc1cc(C)c(-c2csc(NC(=O)/C=C/c3cccs3)n2)c(C)c1 | 69* | -2 | -5 | 4 | 0
O=C1OC2(CCCCC2)OC(=O)C1=CNc1nc2ccccc2s1 | 2 | -5 | -33 | · | ·
CC1CCCCC1NC(=O)COC(=O)c1c2c(nc3ccccc13)/C(=C/c1ccco1)CC2 (configuration not stated) | 50* | -12 | 0 | · | 0
SMILES | TWEAK Fn14 block | CaV13 ICDI inh | TROY signal inh | LGR2 inh | Xi reactivation
CCOC(=O)c1sc(NC(=O)Nc2ccccc2F)nc1C | 94* | -3 | 82* | ? | 0
CCN(c1ccc(OC)cc1)c1ncnc2nc[nH]c12 | 59* | -6 | 38 | 16 | 0
COc1cc(/C=C2\SC(=Nc3ccccc3OC)NC2=O)ccc1O | 40 | -8 | 24 | 6 | 0
CC(=O)c1c(OC(=O)c2ccccc2Br)ccc2c(C)cc(=O)oc12 | 54* | -3 | 37 | -8 | 0
O=C(c1cccc(F)c1)N1CC(=O)N2[C@H](CO)[C@@H](c3ccc(-c4cccnc4)cc3)[C@H]2C1 | · | · | · | 9 | 0
O=C(N/N=C\c1ccc([N+](=O)[O-])s1)c1cncc(Br)c1 | 53* | -5 | 14 | · | 0
COc1cccc(-c2nc3ccccc3s2)c1O | 48 | -3 | 20 | 53* | 0
COc1ccc(-c2cc3ccc(F)cc3cn2)cc1 | 50* | -4 | -15 | 63* | 0
O=C(Nc1ccc(Cl)c(Cl)c1)c1cccc(S(=O)(=O)NCc2cccnc2)c1 | 90* | -3 | 64* | 6 | 0
COC(=O)N(C)C[C@@H]1OCc2ccccc2-c2c(n(C)c3ccccc23)C(=O)N([C@@H](C)CO)C[C@@H]1C | · | · | · | -1 | 0
O=[N+]([O-])c1cc(C(F)(F)F)ccc1Sc1nccn1Cc1ccccc1 | 4 | -5 | 4 | · | ·
CN1C(=O)c2cc(NC(=O)Nc3ccccc3)ccc2OC[C@@H]2O[C@H](CC(=O)O)CC[C@@H]21 | · | · | · | 7 | 2
C[C@@H]1CCCCO[C@H](CN(C)Cc2ccccc2)[C@@H](C)CN([C@@H](C)CO)C(=O)c2cc(NS(=O)(=O)c3ccc(F)cc3)ccc2O1 | · | · | · | -18 | 0
Cc1ccc(/C=N\NC(=O)/C(=C\Nc2nccc(C)n2)NC(=O)c2ccccc2)cc1 | -8 | -6 | 17 | 4 | 0
O=C(Cn1c2ccccc2c(=O)c2ccccc21)N/N=C/c1ccc(N2CCCC2)c([N+](=O)[O-])c1 | 65* | -6 | 35 | -8 | 0
CCC(=O)N(C)C[C@H]1Oc2cc(-c3cncnc3)ccc2S(=O)(=O)N([C@@H](C)CO)C[C@@H]1C | · | · | · | -9 | -1
Cc1ccsc1/C=C1\CCc2ccccc2C1=O | 82* | -5 | 35 | · | ·
O=C(/C=C/c1ccc(Cl)cc1)c1ccc([N+](=O)[O-])o1 | 88* | -4 | 31 | 2 | ?
Cc1ccc(Nc2nc(-c3c(C)nc4ccccn34)cs2)cc1 | 95* | -5 | 59* | 13 | ·
